Results taken from ChEMBL document CHEMBL3232881, “New orally active amino- and hydroxy-functionalized 11-azaartemisinins and their derivatives with high order of antimalarial activity against multidrug-resistant Plasmodium yoelii in Swiss mice” (2014).

Experiments:
Assay type in all cases: functional
Plasmodium yoelii [1] = experiment: Antimalarial activity against chloroquine, mefloquine and halofantrine-resistant Plasmodium yoelii infected in Swiss mouse assessed as suppression of parasitemia at 24 mg/kg, po for 4 days by microscopic analysis relative to control
How it was run: (§1)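 Swiss mice of either sex infected ip on day 0 with 1 × 10⁶ parasitized RBCs of multidrug-resistant P. yoelii nigeriensis, five per dose. Oral dosing in groundnut oil (0.1 mL) once daily days 0–3. Parasitemia read by microscopy on day 4. % suppression = [(C − T)/C] × 100 against untreated controls; 100% means no parasites in 50 oil-immersion fields.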

Plasmodium yoelii [2] = experiment: Antimalarial activity against chloroquine, mefloquine and halofantrine-resistant Plasmodium yoelii infected in Swiss mouse assessed as mouse survival at 24 mg/kg, po for 4 days measured on day 28 relative to control
How it was run: (§2)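 P. yoelii nigeriensis (chloroquine-, mefloquine-, halofantrine-resistant) given ip as 1 × 10⁶ parasitized RBCs on day 0 to Swiss mice of either sex, five per dose. Compound in groundnut oil, 0.1 mL, given orally once daily days 0–3. Blood smears checked through day 28. Mice surviving beyond day 28 counted as protected, reported as % of five. β-Arteether as positive control.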

Plasmodium yoelii [3] = experiment: Antimalarial activity against chloroquine, mefloquine and halofantrine-resistant Plasmodium yoelii infected in Swiss mouse assessed as suppression of parasitemia at 12 mg/kg, po for 4 days by microscopic analysis relative to control; how it was run: as §1
Plasmodium yoelii [4] = experiment: Antimalarial activity against chloroquine, mefloquine and halofantrine-resistant Plasmodium yoelii infected in Swiss mouse assessed as mouse survival at 12 mg/kg, po for 4 days measured on day 28 relative to control; how it was run: as §2
Plasmodium yoelii [5] = experiment: Antimalarial activity against chloroquine, mefloquine and halofantrine-resistant Plasmodium yoelii infected in Swiss mouse assessed as mouse survival at 6 mg/kg, po for 4 days measured on day 28 relative to control; how it was run: as §2
Plasmodium yoelii [6] = experiment: Ratio of compound to beta-arteether for antimalarial activity against chloroquine, mefloquine and halofantrine-resistant Plasmodium yoelii infected in Swiss mouse assessed as mouse survival
Plasmodium yoelii [7] = experiment: Antimalarial activity against chloroquine, mefloquine and halofantrine-resistant Plasmodium yoelii infected in Swiss mouse assessed as suppression of parasitemia at 6 mg/kg, po for 4 days by microscopic analysis relative to control; how it was run: as §1
Plasmodium yoelii [8] = experiment: Antimalarial activity against chloroquine, mefloquine and halofantrine-resistant Plasmodium yoelii infected in Swiss mouse assessed as suppression of parasitemia at 48 mg/kg, po for 4 days by microscopic analysis relative to control; how it was run: as §1
Plasmodium yoelii [9] = experiment: Antimalarial activity against chloroquine, mefloquine and halofantrine-resistant Plasmodium yoelii infected in Swiss mouse assessed as mouse survival at 48 mg/kg, po for 4 days measured on day 28 relative to control; how it was run: as §2

| Compound | Activity (Plasmodium yoelii [1]) | Activity (Plasmodium yoelii [2]) | Activity (Plasmodium yoelii [3]) | Activity (Plasmodium yoelii [4]) | Activity (Plasmodium yoelii [5]) | Ratio (Plasmodium yoelii [6]) | Activity (Plasmodium yoelii [7]) | Activity (Plasmodium yoelii [8]) | Activity (Plasmodium yoelii [9]) |
| --- | --- | --- | --- | --- | --- | --- | --- | --- | --- |
| C[C@@H]1CC[C@H]2[C@@H](C)C(=O)N(N)[C@@H]3O[C@@]4(C)CC[C@@H]1[C@@]23OO4 | 100% | 40% | – | – | – | – | – | – | – |
| C[C@@H]1CC[C@H]2[C@@H](C)C(=O)N(O)[C@@H]3O[C@@]4(C)CC[C@@H]1[C@@]23OO4 | 54% | 0% | – | – | – | – | – | – | – |
| C[C@@H]1CC[C@H]2[C@@H](C)C(=O)N(NC(=O)c3ccccc3)[C@@H]3O[C@@]4(C)CC[C@@H]1[C@@]23OO4 | 100% | 100% | 62% | 0% | – | – | – | – | – |
| C[C@@H]1CC[C@H]2[C@@H](C)C(=O)N(NC(=O)c3ccc(Br)cc3)[C@@H]3O[C@@]4(C)CC[C@@H]1[C@@]23OO4 | 100% | 100% | 100% | 0% | – | – | – | – | – |
| C[C@@H]1CC[C@H]2[C@@H](C)C(=O)N(NC(=O)c3ccc(C(F)(F)F)cc3)[C@@H]3O[C@@]4(C)CC[C@@H]1[C@@]23OO4 | 100% | 100% | 100% | 20% | – | – | – | – | – |
| C[C@@H]1CC[C@H]2[C@@H](C)C(=O)N(NC(=O)C34CC5CC(CC(C5)C3)C4)[C@@H]3O[C@@]4(C)CC[C@@H]1[C@@]23OO4 | 100% | 60% | – | – | – | – | – | – | – |
| C[C@@H]1CC[C@H]2[C@@H](C)C(=O)N(NC(=O)C3c4ccccc4-c4ccccc43)[C@@H]3O[C@@]4(C)CC[C@@H]1[C@@]23OO4 | 100% | 60% | – | – | – | – | – | – | – |
| C[C@@H]1CC[C@H]2[C@@H](C)C(=O)N(NC(=O)c3ccc(-c4ccccc4)cc3)[C@@H]3O[C@@]4(C)CC[C@@H]1[C@@]23OO4 | 100% | 100% | 100% | 100% | 0% | 4 | 94% | – | – |
| C[C@@H]1CC[C@H]2[C@@H](C)C(=O)N(NC(=O)CC34CC5CC(CC(C5)C3)C4)[C@@H]3O[C@@]4(C)CC[C@@H]1[C@@]23OO4 | 100% | 60% | – | – | – | – | – | – | – |
| C[C@@H]1CC[C@H]2[C@@H](C)C(=O)N(/N=C/c3ccccc3)[C@@H]3O[C@@]4(C)CC[C@@H]1[C@@]23OO4 | 100% | 40% | – | – | – | – | – | – | – |
| Cc1ccc(/C=N/N2C(=O)[C@H](C)[C@@H]3CC[C@@H](C)[C@@H]4CC[C@@]5(C)OO[C@]43[C@H]2O5)cc1 | 100% | 100% | 100% | 100% | 0% | 4 | 66% | – | – |
| C[C@@H]1CC[C@H]2[C@@H](C)C(=O)N(/N=C/c3ccc(Cl)cc3)[C@@H]3O[C@@]4(C)CC[C@@H]1[C@@]23OO4 | 100% | 20% | – | – | – | – | – | – | – |
| C[C@@H]1CC[C@H]2[C@@H](C)C(=O)N(/N=C/c3ccc(F)cc3)[C@@H]3O[C@@]4(C)CC[C@@H]1[C@@]23OO4 | 100% | 40% | – | – | – | – | – | – | – |
| C[C@@H]1CC[C@H]2[C@@H](C)C(=O)N(/N=C/c3ccc(C(F)(F)F)cc3)[C@@H]3O[C@@]4(C)CC[C@@H]1[C@@]23OO4 | 100% | 100% | 100% | 100% | 0% | 4 | 99% | – | – |
| C[C@@H]1CC[C@H]2[C@@H](C)C(=O)N(/N=C/c3ccc(-c4ccccc4)cc3)[C@@H]3O[C@@]4(C)CC[C@@H]1[C@@]23OO4 | 100% | 100% | 100% | 100% | 80% | 4 | 100% | – | – |
| C[C@@H]1CC[C@H]2[C@@H](C)C(=O)N(/N=C/c3ccc4c(c3)Cc3ccccc3-4)[C@@H]3O[C@@]4(C)CC[C@@H]1[C@@]23OO4 | 100% | 100% | 100% | 100% | 0% | 4 | 66% | – | – |
| C[C@@H]1CC[C@H]2[C@@H](C)C(=O)N(NCc3ccccc3)[C@@H]3O[C@@]4(C)CC[C@@H]1[C@@]23OO4 | 100% | 100% | 100% | 0% | – | – | – | – | – |
| Cc1ccc(CNN2C(=O)[C@H](C)[C@@H]3CC[C@@H](C)[C@@H]4CC[C@@]5(C)OO[C@]43[C@H]2O5)cc1 | 100% | 60% | 74% | 0% | – | – | – | – | – |
| C[C@@H]1CC[C@H]2[C@@H](C)C(=O)N(NCc3ccc(Cl)cc3)[C@@H]3O[C@@]4(C)CC[C@@H]1[C@@]23OO4 | 100% | 100% | 100% | 80% | – | – | – | – | – |
| C[C@@H]1CC[C@H]2[C@@H](C)C(=O)N(NCc3ccc(F)cc3)[C@@H]3O[C@@]4(C)CC[C@@H]1[C@@]23OO4 | 100% | 100% | 100% | 20% | – | – | – | – | – |
| C[C@@H]1CC[C@H]2[C@@H](C)C(=O)N(NCc3ccc(C(F)(F)F)cc3)[C@@H]3O[C@@]4(C)CC[C@@H]1[C@@]23OO4 | 100% | 100% | 100% | 20% | – | – | – | – | – |
| C[C@@H]1CC[C@H]2[C@@H](C)C(=O)N(NCc3ccc(-c4ccccc4)cc3)[C@@H]3O[C@@]4(C)CC[C@@H]1[C@@]23OO4 | 100% | 100% | 100% | 100% | 20% | 4 | 100% | – | – |
| C[C@@H]1CC[C@H]2[C@@H](C)C(=O)N(NCc3ccc4c(c3)Cc3ccccc3-4)[C@@H]3O[C@@]4(C)CC[C@@H]1[C@@]23OO4 | 100% | 100% | 100% | 40% | – | – | – | – | – |
| C[C@@H]1CC[C@H]2[C@@H](C)C(=O)N(OCc3ccccc3)[C@@H]3O[C@@]4(C)CC[C@@H]1[C@@]23OO4 | 100% | 100% | 100% | 80% | – | – | – | – | – |
| C[C@@H]1CC[C@H]2[C@@H](C)C(=O)N(OCc3ccccc3F)[C@@H]3O[C@@]4(C)CC[C@@H]1[C@@]23OO4 | 100% | 100% | 89% | 0% | – | – | – | – | – |
| C[C@@H]1CC[C@H]2[C@@H](C)C(=O)N(OCc3ccc(-c4ccccc4)cc3)[C@@H]3O[C@@]4(C)CC[C@@H]1[C@@]23OO4 | 100% | 100% | 100% | 60% | – | – | – | – | – |
| CCO[C@H]1O[C@@H]2O[C@@]3(C)CC[C@H]4[C@H](C)CC[C@@H]([C@H]1C)[C@@]24OO3 [ARTEMOTIL] | 100% | 20% | – | – | – | – | – | 100% | 100% |
